Legend:
[1] = test system: Trypanosoma brucei brucei; assay: Antitrypanosomal activity against Trypanosoma brucei brucei Lister 427 assessed as parasite growth inhibition measured after 48 hrs by alamar blue assay; settings: Lister 427, 48 h
Trypanosoma cruzi = assay: Antitrypanosomal activity against Trypanosoma cruzi infected in rat H9c2 infected with trypomastigotes from parasite-infected monkey LLC-MK2 cells measured after 72 hrs by DRAQ5 DNA dye based microscopic imaging analysis; format: functional, organism-based; settings: H9c2, 72 h
[2] = Cytotoxicity against human HEK293 cells assessed as reduction in cell viability measured after 48 hrs by resazurin assay; format: cell-based
Method in brief: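 HEK293 cells from ATCC; Alamar Blue viability read-out run per earlier method.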

[3] = Cytotoxicity against human HepG2 cells assessed as reduction in cell viability measured after 48 hrs by CellTiter-Glo assay; format: cell-based
Method in brief: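 HepG2 human hepatoma cells from GSK Biological Reagents and Assay Development (Stevenage, UK); viability read-out per earlier method.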

[4] = Cytotoxicity against rat H9c2 cells assessed as reduction in cell viability; format: cell-based
[5] = Lipophilicity, logP of the compound; format: physicochemical; settings: octanol/water

IC50 [1]	IC50 (Trypanosoma cruzi)	logP [5]	SMILES	CC50 at 48 h [2]	CC50 at 48 h [3]	CC50 [4]
4.5 µM	1 µM	5	CCCn1c(NC(=O)Cc2ccc(C(F)(F)F)cc2)nc2ccccc21	> 83 µM	> 50 µM	> 50 µM
9.4 µM	1.3 µM	5.2	CCCn1c(NC(=O)Cc2ccc(Cl)cc2)nc2cccc(C)c21	> 83 µM	> 50 µM	> 50 µM
0.038 µM			COc1ccc(C[C@H](N)C(=O)N[C@H]2[C@@H](O)[C@H](n3cnc4c(N(C)C)ncnc43)O[C@@H]2CO)cc1 [PUROMYCIN]	0.23 µM		
3.6 µM	3.2 µM	4.3	CCCn1c(NC(=O)Cc2ccccc2F)nc2ccccc21	> 83 µM	> 50 µM	> 50 µM
3.2 µM	2 µM	4.3	CCCn1c(NC(=O)Cc2cccc(F)c2)nc2ccccc21	> 83 µM	> 50 µM	> 50 µM
2.4 µM	0.5 µM	5.3	CCCn1c(NC(=O)Cc2ccc(Cl)cc2)nc2ccc(Cl)cc21	> 83 µM	> 50 µM	6.3 µM
2.4 µM	1.6 µM	5	CCCn1c(NC(=O)CCCc2ccccc2)nc2ccccc21	> 83 µM	> 50 µM	16 µM
2 µM	1.6 µM	4.9	CCCn1c(NC(=O)Cc2ccccc2Br)nc2ccccc21	> 83 µM	20 µM	> 50 µM
2.5 µM	2.5 µM	4.3	CCCn1c(NC(=O)Cc2ccc(F)cc2)nc2ccccc21	> 83 µM	> 50 µM	> 50 µM
4.1 µM	4 µM	4.1	CCCn1c(NC(=O)Cc2ccccc2)nc2ccccc21	> 83 µM	> 50 µM	> 50 µM
> 83 µM	6.3 µM	4	CCCn1c(NC(=O)Cc2ccccc2OC)nc2ccccc21	> 83 µM	> 50 µM	13 µM
3.6 µM	1.6 µM	4.7	CCCn1c(NC(=O)Cc2cccc(Cl)c2)nc2ccccc21	15 µM	> 50 µM	> 50 µM
3.6 µM	2 µM	4.6	CCCn1c(NC(=O)Cc2cccc(C)c2)nc2ccccc21	15 µM	> 50 µM	> 50 µM
> 83 µM	40 µM	3.8	CCCn1c(NC(=O)Cc2ccc(O)cc2)nc2ccccc21	> 83 µM	> 50 µM	> 50 µM
15 µM		5.2	CCCn1c(NC(=O)Cc2ccc(Cl)cc2)nc2ccc(C)cc21	> 83 µM		
2.6 µM	1 µM	5.1	CCCn1c(NC(=O)Cc2cccc3ccccc23)nc2ccccc21	10 µM	20 µM	> 50 µM
2.9 µM	1 µM	4.9	CCCn1c(NC(=O)Cc2cccc(Br)c2)nc2ccccc21	> 83 µM	> 50 µM	> 50 µM
5.4 µM	2.5 µM	4.8	CCCn1c(NC(=O)Nc2ccc(Cl)cc2)nc2ccccc21	5.2 µM	40 µM	> 50 µM
4.4 µM	1.6 µM	5.2	CCCCn1c(NC(=O)Cc2ccc(Cl)cc2)nc2ccccc21	> 83 µM	> 50 µM	13 µM
11 µM	13 µM	3.9	CCCCC(=O)Nc1nc2ccccc2n1CCC	2.6 µM	> 50 µM	25 µM
14 µM	32 µM	3.7	CCCn1c(NC(=O)Cc2ccc(OC(C)=O)cc2)nc2ccccc21	> 83 µM	> 50 µM	> 50 µM
2.8 µM		5.5	CCCn1c(NC(=O)Cc2ccc(Cl)cc2)nc2cccc(Br)c21	> 83 µM		
1.5 µM	0.4 µM	5.5	CCCn1c(NC(=O)Cc2ccc(Cl)cc2)nc2ccc(Br)cc21	> 83 µM	> 50 µM	13 µM
5.2 µM	3.2 µM	4	CCCn1c(NC(=O)Cc2ccc(OC)cc2)nc2ccccc21	> 83 µM	> 50 µM	> 50 µM

IC50 [1]	IC50 (Trypanosoma cruzi)	logP [5]	SMILES	CC50 at 48 h [2]	CC50 at 48 h [3]	CC50 [4]
3.7 µM	1 µM	5.6	CCCCCn1c(NC(=O)Cc2ccc(Cl)cc2)nc2ccccc21	> 83 µM	> 50 µM	> 50 µM
> 83 µM	20 µM	5.1	C=CCc1c(NC(=O)Cc2ccc(Cl)cc2)ncc2ccccc12	> 83 µM	> 50 µM	> 50 µM
2.1 µM	1.3 µM	4.6	CCCn1c(NC(=O)/C=C/c2ccccc2)nc2ccccc21	> 83 µM	40 µM	20 µM
> 83 µM	3.2 µM	4.6	CCCn1c(NC(=O)Cc2ccc(Cl)cc2)nc2c(OC)cccc21	> 83 µM	> 50 µM	> 50 µM
4.3 µM	4 µM	4	CCCn1c(NC(=O)Cc2cccc(OC)c2)nc2ccccc21	> 83 µM	> 50 µM	> 50 µM
	50 µM	3.6	O=C(Cc1ccc(Cl)cc1)Nc1nc2ccccc2[nH]1	> 83 µM	> 50 µM	> 50 µM
3.5 µM	5 µM	4.6	CCCn1c(NC(=O)CCc2ccccc2)nc2ccccc21	14 µM	> 50 µM	> 50 µM
0.9 µM	1.3 µM	4.9	CCCn1c(NC(=O)Cc2ccc(Cl)cc2)nc2ccc(F)cc21	14 µM	> 50 µM	25 µM
16 µM	0.79 µM	5.5	CCCn1c(NC(=O)Cc2ccc(Cl)cc2)nc2cc(Br)ccc21	> 83 µM		> 50 µM
3.2 µM	1 µM	5.6	CCCn1c(NC(=O)Cc2ccc(OC(F)(F)F)cc2)nc2ccccc21	> 83 µM	> 50 µM	10 µM
0.087 µM			N=C(N)c1ccc(/N=N/Nc2ccc(C(=N)N)cc2)cc1 [DIMINAZENE DIACETURATE]	38.5 µM		
5 µM	2 µM	4.9	CCCn1c(NC(=O)Cc2ccc(Br)cc2)nc2ccccc21	> 83 µM	> 50 µM	> 50 µM
> 83 µM	7.9 µM	3.7	CCCn1c(NC(=O)Cc2ccc(Cl)nc2)nc2ccccc21	> 83 µM	> 50 µM	> 50 µM
7.3 µM	2.5 µM	5.7	CCCCCCCCC(=O)Nc1nc2ccccc2n1CCC	> 83 µM	> 50 µM	20 µM
5.5 µM	1.3 µM	5.1	CCCn1c(NC(=O)Cc2ccc3ccccc3c2)nc2ccccc21	> 83 µM	25 µM	> 50 µM
3.8 µM	3.2 µM	3.8	Cn1c(NC(=O)Cc2ccc(Cl)cc2)nc2ccccc21	> 83 µM	> 50 µM	> 50 µM
	1.58 µM		O=C(Cn1ccnc1[N+](=O)[O-])NCc1ccccc1 [BENZNIDAZOLE]			31.6 µM
2.3 µM	2 µM	4.7	CCCn1c(NC(=O)Cc2ccccc2Cl)nc2ccccc21	14 µM	25 µM	25 µM
3.8 µM	5 µM	4.1	CCCn1c(NC(=O)c2ccccc2)nc2ccccc21	> 83 µM	25 µM	> 50 µM
2.6 µM	2.5 µM	4.6	CCCn1c(NC(=O)Cc2ccccc2C)nc2ccccc21	> 83 µM	> 50 µM	> 50 µM
3.4 µM	1 µM	5.8	CCCn1c(NC(=O)Cc2ccc(-c3ccccc3)cc2)nc2ccccc21	> 83 µM	> 50 µM	> 50 µM
0.014 µM			N=C(N)c1ccc(OCCCCCOc2ccc(C(=N)N)cc2)cc1 [PENTAMIDINE]	0.67 µM		
	0.5 µM	5.4	CCCc1c(NC(=O)Cc2ccc(Cl)cc2)ncc2ccccc12		7.94 µM	3.2 µM

SMILES	IC50 [1]	IC50 (Trypanosoma cruzi)	logP [5]	CC50 at 48 h [2]	CC50 at 48 h [3]	CC50 [4]
CCCn1c(C(=O)NCc2ccc(Cl)cc2)nc2ccccc21	> 83 µM	10 µM	4.1	> 83 µM	> 50 µM	16 µM

Reference: ChEMBL document CHEMBL4699414, “Hit-to-lead optimization of novel benzimidazole phenylacetamides as broad spectrum trypanosomacides” (RSC Med Chem, 2020)
